TRPC6 inhibitor = blocks the mouse TRPC6 cation channel; Q61143; HEK293-TRPC6, membrane potential dye, ACh-evoked depolarization; hits give low values; B-score at 10 µM; 310,000 compounds, 1.1% hits; AID 2553;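 active = B-score under library mean minus 3 SD, initial fluorescence not abnormally high, positive integrated signal ratio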;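 note: B-score derived from integrated fluorescence ratio over the kinetic read; more negative B-score means stronger inhibition of depolarization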
TRPC4 agonist = activators of mouse TRPC4 channel | 310,000 compounds, 0.49% hits | B-score at 10 µM | Q9QUQ5 | HEK293 TRPC4beta/mu-opioid, Fluo4 calcium fluorescence; hits give high values | AID 2237;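 active = B-score above 5 SD of library B-scores, and initial fluorescence ratio not above library mean plus 5 SD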;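 note: positive B-score marks a calcium rise read as TRPC4 activation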
Target sequence (Q9QUQ5 whole entry, looked up): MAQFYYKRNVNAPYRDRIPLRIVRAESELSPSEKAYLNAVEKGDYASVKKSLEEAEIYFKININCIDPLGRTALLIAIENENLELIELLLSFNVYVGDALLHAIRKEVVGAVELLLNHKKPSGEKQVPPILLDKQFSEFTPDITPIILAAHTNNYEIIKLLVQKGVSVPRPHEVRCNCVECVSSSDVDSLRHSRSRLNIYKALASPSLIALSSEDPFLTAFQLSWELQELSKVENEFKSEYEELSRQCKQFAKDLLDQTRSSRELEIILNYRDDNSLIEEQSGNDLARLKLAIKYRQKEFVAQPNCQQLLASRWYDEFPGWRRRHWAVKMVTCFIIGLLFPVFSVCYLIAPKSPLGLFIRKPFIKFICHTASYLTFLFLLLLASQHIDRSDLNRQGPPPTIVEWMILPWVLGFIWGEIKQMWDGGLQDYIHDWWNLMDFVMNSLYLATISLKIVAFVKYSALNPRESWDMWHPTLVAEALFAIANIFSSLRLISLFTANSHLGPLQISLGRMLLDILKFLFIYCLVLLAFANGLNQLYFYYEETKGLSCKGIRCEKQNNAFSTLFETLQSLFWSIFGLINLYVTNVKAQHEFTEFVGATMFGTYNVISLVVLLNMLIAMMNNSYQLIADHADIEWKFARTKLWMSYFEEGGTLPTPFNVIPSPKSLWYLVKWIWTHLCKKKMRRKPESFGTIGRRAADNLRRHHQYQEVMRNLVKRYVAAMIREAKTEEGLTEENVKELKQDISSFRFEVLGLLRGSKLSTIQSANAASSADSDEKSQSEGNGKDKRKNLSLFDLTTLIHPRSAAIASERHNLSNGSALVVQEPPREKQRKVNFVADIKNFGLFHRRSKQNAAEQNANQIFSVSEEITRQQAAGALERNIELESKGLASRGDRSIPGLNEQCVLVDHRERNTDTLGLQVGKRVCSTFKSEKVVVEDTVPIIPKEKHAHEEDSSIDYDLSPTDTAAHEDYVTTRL
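Assay system – TRPC4beta and mu-opioid receptor HEK293 stable cells · Measured by – Fluo4 fluorescence, kinetic · Schedule – dye loading 45 min room temperature, 110 s kinetic read · Read-out – B-scored integrated calcium fluorescence ratio · Controls – buffer and maximal DAMGO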
TRPC6 act = activators of mouse TRPC6 channel; 310,000 compounds, 0.13% hits; AID 2550; B-score at 10 µM; HEK293-TRPC6 membrane potential dye fluorescence; hits give high values;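 active = B-score of the integrated fluorescence ratio above library mean plus 3 SD, and starting fluorescence ratio within library mean plus 5 SD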;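 note: higher score means more depolarization so channel activation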
TRPC4 block = blocks the mouse TRPC4 cation channel; 300,000 compounds, 0.39% hits; B-score at 10 µM; HEK293 TRPC4beta/mu-opioid, DAMGO-evoked Fluo4 calcium flux; hits give low values;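 active = B-score over 3 SD under the library average, no early fluorescence shift, positive overall ratio signal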
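Assay system – HEK293 line stably carrying TRPC4beta and mu-opioid receptor · Doses – single dose · Detection – Fluo4 calcium-dye fluorescence, kinetic read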
TRPC4 PAM = allosterically enhances the mouse TRPC4 cation channel. Q9QUQ5. HEK293 TRPC4beta/mu-opioid, DAMGO EC20, Fluo-4 Ca2+ flux; hits give high values. B-score at 10 µM. 310,000 compounds, 0.42% hits. AID 2227;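 active = B-score of calcium response area above 5 SD of library B-scores, with initial fluorescence ratio within 5 SD of library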;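 note: B-score of integrated fluorescence ratio over time as area under calcium response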
The depositor's hits bear a star. A selection: hits, their analogues and other compounds. The true share with any hit is near 2.3%.

Screening Cc1ccc(NC(=O)C(C)OC(=O)Cc2c[nH]c3ccccc23)cc1 (stereo unspecified) returned TRPC6 inhibitor inactive, TRPC4 agonist inactive, TRPC6 act inactive, TRPC4 block -6* and TRPC4 PAM inactive.
CCOc1ccc2c(c1)sc(N)[n+]2Cc1cc(C)cc2cccnc12 was read as TRPC6 inhibitor inactive, TRPC4 agonist inactive, TRPC6 act inactive, TRPC4 block -7* and TRPC4 PAM inactive.
Cc1ccc(O)c(NC(=S)NC(=O)Cc2ccc(Cl)cc2)c1 was read as TRPC6 inhibitor inactive, TRPC4 agonist inactive, TRPC6 act inactive, TRPC4 block inactive and TRPC4 PAM 12*.
Screening COc1ccc([N+](=O)[O-])cc1NCc1ccco1 returned TRPC6 inhibitor inactive, TRPC4 agonist inactive, TRPC6 act inactive, TRPC4 block -6* and TRPC4 PAM inactive.
For COC(=O)c1ccc(OCC(O)CN2CCN(C(=O)c3ccco3)CC2)c(OC)c1 (stereo unspecified) the results were TRPC6 inhibitor inactive, TRPC4 agonist inactive, TRPC6 act inactive, TRPC4 block inactive and TRPC4 PAM inactive.
COc1ccc(N2CCN(C(=O)CN(Cc3ccc(Cl)cc3)S(C)(=O)=O)CC2)cc1 was read as TRPC6 inhibitor inactive, TRPC4 agonist inactive, TRPC6 act inactive, TRPC4 block inactive and TRPC4 PAM inactive.
O=[N+]([O-])c1ccc(CN2CCN(Cc3c[nH]c4ccccc34)CC2)cc1 was read as TRPC6 inhibitor inactive, TRPC4 agonist inactive, TRPC6 act inactive, TRPC4 block -6* and TRPC4 PAM inactive.
CCOC(=O)CN1N=C(c2ccc(Cl)cc2)CCC1=O was read as TRPC6 inhibitor inactive, TRPC4 agonist inactive, TRPC6 act inactive, TRPC4 block inactive and TRPC4 PAM inactive.
Screening Cc1ccc(C(C)C)c(OCCCCN2CCNCC2)c1 returned TRPC6 inhibitor inactive, TRPC4 agonist inactive, TRPC6 act inactive, TRPC4 block inactive and TRPC4 PAM 18*.
COc1ccccc1C1CCN(c2cc(O)ccc2[N+](=O)[O-])CC1 was read as TRPC6 inhibitor inactive, TRPC4 agonist inactive, TRPC6 act inactive, TRPC4 block -5* and TRPC4 PAM 13*.
Screening CCN(CC)c1ccc2c(Cl)c(Br)c(=O)oc2c1 returned TRPC6 inhibitor inactive, TRPC4 agonist inactive, TRPC6 act inactive, TRPC4 block -6* and TRPC4 PAM inactive.
For O=C(Nc1ccc(F)cc1)N1CCN2C(=O)c3ccccc3C12c1ccccc1 (stereo unspecified) the results were TRPC6 inhibitor inactive, TRPC4 agonist inactive, TRPC6 act inactive, TRPC4 block -6* and TRPC4 PAM inactive.
`CCCN1CCN(C(c2cc3cc4c(cc3[nH]c2=O)OCO4)c2nnnn2C(C)(C)C)CC1` (stereo unspecified) gave TRPC6 inhibitor inactive, TRPC4 agonist inactive, TRPC6 act inactive, TRPC4 block inactive and TRPC4 PAM inactive.
Screening O=C1c2ccccc2C2(c3ccccc3)N1CCN2C(=O)C(Cl)(Cl)Cl (stereo unspecified) returned TRPC6 inhibitor inactive, TRPC4 agonist inactive, TRPC6 act inactive, TRPC4 block inactive and TRPC4 PAM inactive.
`O=C(c1cc2c(ccc3ccccc32)o1)N1CCN(c2ncc(C(F)(F)F)cc2Cl)CC1` gave TRPC6 inhibitor inactive, TRPC4 agonist 80*, TRPC6 act inactive, TRPC4 block inactive and TRPC4 PAM inactive.
CC(C)(C)OC(=O)CC1(C#N)c2ccccc2C(Br)=CN1C(=O)c1ccccc1 (stereo unspecified) was read as TRPC6 inhibitor inactive, TRPC4 agonist inactive, TRPC6 act inactive, TRPC4 block inactive and TRPC4 PAM inactive.
Cc1ccc(N(Cc2cc3ccc(C)cc3[nH]c2=O)S(=O)(=O)c2ccccc2)cc1 was read as TRPC6 inhibitor inactive, TRPC4 agonist inactive, TRPC6 act inactive, TRPC4 block inactive and TRPC4 PAM inactive.
For c1ccc(C2CCC(N3CCN(c4ccccc4)CC3)CC2)cc1 (stereo unspecified) the results were TRPC6 inhibitor inactive, TRPC4 agonist inactive, TRPC6 act inactive, TRPC4 block inactive and TRPC4 PAM inactive.
For N#C/C(=C/c1cccn1-c1cccc(C(=O)O)c1)c1ccc(Cl)cc1 the results were TRPC6 inhibitor inactive, TRPC4 agonist inactive, TRPC6 act inactive, TRPC4 block -6* and TRPC4 PAM inactive.
COc1ccc2c(C)cc(N3CCCCCC3)nc2c1 was read as TRPC6 inhibitor inactive, TRPC4 agonist inactive, TRPC6 act inactive, TRPC4 block -10* and TRPC4 PAM inactive.
COc1cccc(CNC(=O)CCC2CCCN(C/C=C/c3ccccc3OC)C2)c1 (stereo unspecified) was read as TRPC6 inhibitor inactive, TRPC4 agonist 73*, TRPC6 act inactive, TRPC4 block inactive and TRPC4 PAM inactive.
Screening CCOC(=O)c1c(-c2cccc(C)c2)csc1NC(=O)C1CC=CCC1C(=O)O (stereo unspecified) returned TRPC6 inhibitor inactive, TRPC4 agonist inactive, TRPC6 act inactive, TRPC4 block -6* and TRPC4 PAM inactive.
Screening COc1ccc(OC)c(NC(=O)CSc2nnc(CNC(=O)c3cccs3)o2)c1 returned TRPC6 inhibitor inactive, TRPC4 agonist inactive, TRPC6 act inactive, TRPC4 block inactive and TRPC4 PAM inactive.
Screening COc1ccc(-c2nc(CSCC(=O)NC3CCN(Cc4ccccc4)CC3)c(C)o2)cc1OC returned TRPC6 inhibitor inactive, TRPC4 agonist 116*, TRPC6 act inactive, TRPC4 block inactive and TRPC4 PAM inactive.
`COc1ccc(CNC(=O)CN(C)Cc2ccccc2F)cc1OC` gave TRPC6 inhibitor inactive, TRPC4 agonist inactive, TRPC6 act inactive, TRPC4 block -6* and TRPC4 PAM inactive.
Screening CC(=O)Nc1ccc(NC(=O)CS(=O)(=O)c2cn(CC(=O)N3CCCC3)c3ccccc23)cc1 returned TRPC6 inhibitor inactive, TRPC4 agonist inactive, TRPC6 act inactive, TRPC4 block inactive and TRPC4 PAM inactive.
For COc1ccc(NC(=O)c2c(N)no[n+]2[O-])cc1 the results were TRPC6 inhibitor inactive, TRPC4 agonist inactive, TRPC6 act inactive, TRPC4 block inactive and TRPC4 PAM inactive.
Screening CN1CCN(Cc2cccc(Oc3ccc(Cl)cc3)c2)CC1 returned TRPC6 inhibitor inactive, TRPC4 agonist inactive, TRPC6 act inactive, TRPC4 block inactive and TRPC4 PAM 19*.
`Cn1c(=O)c2c(nc(N3CCCCCC3)n2CC(O)COc2ccccc2)n(C)c1=O` (stereo unspecified) gave TRPC6 inhibitor inactive, TRPC4 agonist inactive, TRPC6 act inactive, TRPC4 block inactive and TRPC4 PAM inactive.
COc1ccc(S(=O)(=O)Nc2ncccc2C)c2ccccc12 was read as TRPC6 inhibitor inactive, TRPC4 agonist inactive, TRPC6 act inactive, TRPC4 block inactive and TRPC4 PAM 11*.
`COc1ccc(CN(C)C(=O)c2ccc(NC(=O)CC3SC(N4CCCC4)=NC3=O)cc2)c(OC)c1` (stereo unspecified) gave TRPC6 inhibitor inactive, TRPC4 agonist inactive, TRPC6 act inactive, TRPC4 block -6* and TRPC4 PAM 41*.

Assay outcomes (PubChem)
